Data published in ChEMBL document CHEMBL3244061, “Angiotensin II analogues. 12. Role of the aromatic ring of position 8 phenylalanine in pressor activity” (J Med Chem, 1979).
Peptide text beside a SMILES is read from it.

What was measured:
Rattus norvegicus [1] = organism: Rattus norvegicus; test: Induction of pressor activity in nephrectomized, pentolinium-treated rat model relative to angiotensin 2; format: organism-based; conditions: in vivo
In short: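 Pressor activity was measured in male rats that were nephrectomized, treated with pentolinium and anesthetized with pentobarbital. Peptides were dissolved in normal saline containing 0.1% polyvinylpyrrolidone and kept in siliconized glass. Molarities of all solutions, including the angiotensin II standard, were set from peptide content determined by amino acid analysis of hydrolysates. Activity was expressed relative to angiotensin II.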

Rattus norvegicus [2] = organism: Rattus norvegicus; test: Inhibition of angiotensin-2-induced pressor activity in rat assessed as duration of action; format: functional, organism-based
In short: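 Antagonist was given to rats as a single 4000 pmol dose. Pressor responses to 20 pmol angiotensin II were then followed. Duration of action (T1/2) was taken as the time for the angiotensin II response to recover to one-half of its pretreatment level.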

Rattus norvegicus [3] = organism: Rattus norvegicus; test: Inhibition of 3 to 12 pmol angiotensin-2-induced pressor activity in rat at 400 pmol measured after 30 mins; format: functional
In short: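 A single 400 pmol injection of antagonist was given. Pressor responses to single angiotensin II doses of 3, 6 and 12 pmol were then tracked. Duration (T1/2) was taken as the time for the responses to return to one-half of the pretreatment level.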

Rattus norvegicus [4] = organism: Rattus norvegicus; test: Inhibition of 70 pmol angiotensin-2-induced pressor activity in rat at 1400 pmol/min co-infused with angiotensin-2 measured after 30 mins; format: functional
In short: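 Antagonist and angiotensin II were coinjected at a 20:1 ratio (1400 pmol/70 pmol per minute) for 30 min. The percent reduction of the angiotensin II pressor effect was recorded. Recovery to one-half of the pretreatment level was followed after the infusion stopped.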

| Molecule | Activity (Rattus norvegicus [1]) | also measured |
| --- | --- | --- |
| CC[C@H](C)[C@H](NC(=O)[C@H](Cc1ccc(O)cc1)NC(=O)[C@@H](NC(=O)[C@@H](C)N)C(C)C)C(=O)N[C@@H](Cc1cnc[nH]1)C(=O)N1CCC[C@H]1C(=O)N[C@@H](CC(C)C)C(=O)O | 1.4% |  |
| CC[C@H](C)[C@H](NC(=O)[C@H](Cc1ccc(O)cc1)NC(=O)[C@@H](NC(=O)[C@H](CCCNC(=N)N)NC(=O)[C@@H](N)CC(=O)O)C(C)C)C(=O)N[C@@H](Cc1c[nH]cn1)C(=O)N1CCC[C@H]1C(=O)N[C@@H](CC1CCCCC1)C(=O)O | 20% |  |
| CC[C@H](C)[C@H](NC(=O)[C@H](Cc1ccc(O)cc1)NC(=O)[C@@H](NC(=O)[C@H](CCCNC(=N)N)NC(=O)[C@@H](N)CC(=O)O)C(C)C)C(=O)N[C@@H](Cc1c[nH]cn1)C(=O)N1CCC[C@H]1C(=O)N[C@@H](Cc1ccc(F)cc1)C(=O)O | 100% |  |
| CC[C@H](C)[C@H](NC(=O)[C@H](Cc1ccc(O)cc1)NC(=O)[C@@H](NC(=O)[C@H](CCCNC(=N)N)NC(=O)[C@@H](N)CC(=O)O)C(C)C)C(=O)N[C@@H](Cc1c[nH]cn1)C(=O)N1CCC[C@H]1C(=O)N[C@@H](Cc1ccc(OC)cc1)C(=O)O | 33% |  |
| CCCC[C@H](NC(=O)[C@@H]1CCCN1C(=O)[C@H](Cc1c[nH]cn1)NC(=O)[C@@H](NC(=O)[C@H](Cc1ccc(O)cc1)NC(=O)[C@@H](NC(=O)[C@H](CCCNC(=N)N)NC(=O)[C@@H](N)CC(=O)O)C(C)C)[C@@H](C)CC)C(=O)O | 7.3% |  |
| CC[C@H](C)[C@H](NC(=O)[C@H](Cc1ccc(O)cc1)NC(=O)[C@@H](NC(=O)[C@H](CCCN=C(N)N)NC(=O)[C@@H](N)CC(=O)O)C(C)C)C(=O)N[C@@H](Cc1c[nH]cn1)C(=O)N1CCC[C@H]1C(=O)N[C@@H](Cc1ccc(Br)cc1)C(=O)O | 50% |  |
| CCCCC[C@H](NC(=O)[C@@H]1CCCN1C(=O)[C@H](Cc1cnc[nH]1)NC(=O)[C@@H](NC(=O)[C@H](Cc1ccc(O)cc1)NC(=O)[C@@H](NC(=O)[C@H](CCCNC(=N)N)NC(=O)[C@@H](N)CC(N)=O)C(C)C)[C@@H](C)CC)C(=O)O (HELM PEPTIDE1{N.R.V.Y.I.H.P.[CCCCC[C@H](N[*:1])C(=O)O]}$$$$V2.0) | 11.5% |  |
| CC[C@H](C)[C@H](NC(=O)[C@H](Cc1ccc(O)cc1)NC(=O)[C@@H](NC(=O)[C@H](CCCNC(=N)N)NC(=O)[C@@H](N)CC(N)=O)C(C)C)C(=O)N[C@@H](Cc1cnc[nH]1)C(=O)N1CCC[C@H]1C(=O)N[C@@H](Cc1ccc(N)cc1)C(=O)O (HELM PEPTIDE1{N.R.V.Y.I.H.P.[Nc1ccc(C[C@H](N[*:1])C(=O)O)cc1]}$$$$V2.0) | 52.5% |  |
| CCCC[C@H](NC(=O)[C@@H]1CCCN1C(=O)[C@H](Cc1cnc[nH]1)NC(=O)[C@@H](NC(=O)[C@H](Cc1ccc(O)cc1)NC(=O)[C@@H](NC(=O)[C@H](CCCNC(=N)N)NC(=O)[C@@H](N)CC(N)=O)C(C)C)[C@@H](C)CC)C(=O)O (HELM PEPTIDE1{N.R.V.Y.I.H.P.[Nle]}$$$$V2.0) | 7.3% |  |
| CC[C@H](C)[C@H](NC(=O)[C@H](Cc1ccc(O)cc1)NC(=O)[C@@H](NC(=O)[C@H](CCCNC(=N)N)NC(=O)[C@@H](N)CC(N)=O)C(C)C)C(=O)N[C@@H](Cc1cnc[nH]1)C(=O)N1CCC[C@H]1C(=O)NC1(C(=O)O)Cc2ccccc2C1 (HELM PEPTIDE1{N.R.V.Y.I.H.P.[O=C(O)C1(N[*:1])Cc2ccccc2C1]}$$$$V2.0) | 0.1% |  |
| CC[C@H](C)[C@H](NC(=O)[C@H](Cc1ccc(O)cc1)NC(=O)[C@@H](NC(=O)[C@H](CCCNC(=N)N)NC(=O)[C@@H](N)CC(N)=O)C(C)C)C(=O)N[C@@H](Cc1cnc[nH]1)C(=O)N1CCC[C@H]1C(=O)N[C@@H](Cc1ccc([N+](=O)[O-])cc1)C(=O)O (HELM PEPTIDE1{N.R.V.Y.I.H.P.[O=C(O)[C@H](Cc1ccc([N+](=O)[O-])cc1)N[*:1]]}$$$$V2.0) | 15% |  |
| CC[C@H](C)[C@H](NC(=O)[C@H](Cc1ccc(O)c(Cc2ccccc2)c1)NC(=O)[C@@H](NC(=O)[C@H](CCCNC(=N)N)NC(=O)[C@@H](N)CC(N)=O)C(C)C)C(=O)N[C@@H](Cc1cnc[nH]1)C(=O)N1CCC[C@H]1C(=O)N[C@@H](Cc1ccc([N+](=O)[O-])cc1)C(=O)O (HELM PEPTIDE1{N.R.V.[O=C([C@H](Cc1ccc(O)c(Cc2ccccc2)c1)N[*:1])[*:2]].I.H.P.[O=C(O)[C@H](Cc1ccc([N+](=O)[O-])cc1)N[*:1]]}$$$$V2.0) | 0.16% |  |
| CC[C@H](C)[C@H](NC(=O)[C@H](Cc1ccc(O)cc1)NC(=O)[C@@H](NC(=O)[C@H](CCCNC(=N)N)NC(=O)CNC)C(C)C)C(=O)N[C@@H](Cc1cnc[nH]1)C(=O)N1CCC[C@H]1C(=O)N[C@@H](CC(C)C)C(=O)O (HELM PEPTIDE1{[Sar].R.V.Y.I.H.P.L}$$$$V2.0) | 2.5% | T1/2 (Rattus norvegicus [2]): 45 min; inhibition (INH) (Rattus norvegicus [3]): 50%; inhibition (INH) (Rattus norvegicus [4]): 67% |
| H-DRVYIHPV-OH | 0.5% |  |
| H-DRVYIHPY-OH | 83% |  |
| H-NRVYIHPL-OH | 1.2% |  |
| H-NRVYVHPF-OH [ANGIOTENSIN AMIDE] | 100% |  |
